Measurements collected from several papers.
Protocols differ between the studies behind these lines.
Organism: Pseudomonas aeruginosa
Read-out: microbial growth

CN(C)[C@@H]1C(O)=C(C(N)=O)C(=O)[C@@]2(O)C(O)=C3C(=O)c4c(cc5ccc(CN(C)S(C)(=O)=O)cc5c4O)C[C@H]3C[C@@H]12
MIC (broth dilution; ATCC27853): 32 µg/mL

CC(C)Oc1c(NC(=O)c2ccc(NC(=O)[C@H](CC(N)=O)NC(=O)c3ccc(NC(=O)C(C)Sc4ccc(C#N)cc4)cc3)cc2)ccc(C(=O)Nc2ccc(C(=O)O)cc2)c1O (stereo partly shown)
MIC (PA14): > 64 µg/mL

C[C@H]1COc2c(N3CCN(C)CC3)c(F)cc3c(=O)c(C(=O)O)cn1c23
MIC (broth dilution; CMCC10104): 138 µM

Cc1ccc(C)n1-c1ccc(-c2nnco2)cc1
MIC (broth dilution; ATCC10145; 18 h): 4 µg/mL

CN(C)Cc1ccc2cc3c(c(O)c2c1)C(=O)C1=C(O)[C@]2(O)C(=O)C(C(N)=O)=C(O)[C@@H](N(C)C)[C@@H]2C[C@@H]1C3
MIC (broth dilution; ATCC27853): 32 µg/mL

Cc1cc(C(=O)Nc2ccc(C(=O)N[C@@H](CC(N)=O)C(=O)Nc3ccc(C(=O)Nc4ccc(C(=O)Nc5ccc(C(=O)O)cc5)c(O)c4OC(C)C)cc3)cc2)ccc1C#N
MIC (PA14): 4 µg/mL

Cc1ccc2nc(-c3ccc([N+](=O)[O-])cc3)n(Cc3ccccc3)c2c1
MIC (broth dilution; ATCC27853): 128 µg/mL

CN(C)[C@@H]1C(O)=C(C(N)=O)C(=O)[C@@]2(O)C(O)=C3C(=O)c4c(O)c(NCC(C)(C)CN5CCCC5)nc(Cl)c4C[C@H]3C[C@@H]12.Cl
MIC (broth dilution; ATCC27853): 32 µg/mL

COc1cc(Cc2cnc(N)nc2N)cc(OC)c1OC
MIC (broth dilution; 24 h): 8 µg/mL

CC(C)CNc1nc(Cl)c2c(c1O)C(=O)C1=C(O)[C@]3(O)C(=O)C(C(N)=O)=C(O)[C@@H](N(C)C)[C@@H]3C[C@@H]1C2.Cl.Cl.Cl
MIC (broth dilution; ATCC27853): > 32 µg/mL

COc1c(C)c(O)c(C)c(O)c1C(=O)/C=C/c1ccccc1
MIC (broth dilution; ATCC27853): 1250 µg/mL

Fc1ccc(-c2nc3ccccc3n2Cc2ccccc2)cc1
MIC (broth dilution; ATCC27853): 128 µg/mL

O=C(O)c1cn(C2CC2)c2cc(N3CCNCC3)c(F)cc2c1=O
MIC (broth dilution; ATCC10145; 18 h): > 5 µg/mL

C=CCOc1c(C)c(O)c(C(=O)/C=C/c2ccccc2)c(OC)c1C
MIC (broth dilution; ATCC27853): 5000 µg/mL

C[C@@H](O)[C@H]1C(=O)N2C(C(=O)O)=C(S[C@@H]3CN[C@H](C(=O)N(C)C)C3)[C@H](C)[C@H]12
MIC: 1.3 µM

C/C(O)=C1\C(=O)C(CC(C)C)N(C(=O)CCCCCc2ccccc2)C1=O (stereo not shown)
MIC (PA01): > 200 µg/mL

CC(=O)NCN1N=C(C)C(=NNn2c(-c3ccccc3)nc3ccccc3c2=O)C1=O
MIC (broth dilution; 24 h): 59.9 µM

CN(C)[C@@H]1C(O)=C(C(N)=O)C(=O)[C@@]2(O)C(O)=C3C(=O)c4c(O)cnc(-c5ccccc5)c4C[C@H]3C[C@@H]12.Cl.Cl
MIC (broth dilution; ATCC27853): > 32 µg/mL

O=[N+]([O-])c1ccc(-c2nc3cc(Cl)ccc3[nH]2)o1
MIC (broth dilution; ATCC27853): > 64 µg/mL

CC1(C)S[C@@H]2[C@H](NC(=O)C(C(=O)O)c3ccccc3)C(=O)N2[C@H]1C(=O)O (stereo partly shown)
MIC (broth dilution): > 200 µM

CNC(C)C1CCC(N)C(OC2C(N)CC(N)C(OC3OCC(C)(O)C(NC)C3O)C2O)O1 (stereo not shown)
MIC (broth dilution; PAO1): 4 µg/mL

CC(C)Oc1c(NC(=O)c2ccc(NC(=O)[C@H](CC(N)=O)NC(=O)c3ccc(NC(=O)c4ccc(C#N)cc4)cc3)cc2)ccc(C(=O)Nc2ccncc2)c1O
MIC (PA14): > 64 µg/mL

CCCNc1nc(Cl)c2c(c1O)C(=O)C1=C(O)[C@]3(O)C(=O)C(C(N)=O)=C(O)[C@@H](N(C)C)[C@@H]3C[C@@H]1C2.Cl.Cl.Cl
MIC (broth dilution; ATCC27853): 32 µg/mL

CC(C)Oc1c(NC(=O)c2ccc(NC(=O)[C@H](CC(N)=O)NC(=O)c3ccc(NC(=O)c4ccc(C#N)cc4)cc3)cc2)ccc(C(=O)N[C@@H]2CONC2=O)c1O
MIC (PA14): > 64 µg/mL

Fc1ccccc1NCc1ccc(Oc2ccccn2)cc1
MIC: > 25 µg/mL

O=C(CCCCCC[P+](c1ccccc1)(c1ccccc1)c1ccccc1)Nc1cc(O)c(O)c(O)c1.[Br-]
MIC (broth dilution; ATCC27853; 18 h): > 32 µg/mL

CC(C)Oc1c(NC(=O)c2ccc(NC(=O)[C@H](CC(N)=O)NC(=O)c3ccc(NC(=O)c4ccc(C#N)c(F)c4)cc3)cc2)ccc(C(=O)Nc2ccc(C(=O)O)cc2)c1O
MIC (PA14): 8 µg/mL

CCCNc1nc(N(C)C)c2c(c1O)C(=O)C1=C(O)[C@]3(O)C(=O)C(C(N)=O)=C(O)[C@@H](N(C)C)[C@@H]3C[C@@H]1C2.Cl.Cl
MIC (broth dilution; ATCC27853): > 32 µg/mL

CCN1CCN(C(=O)N[C@@H](C(=O)N[C@@H]2C(=O)N3[C@@H]2SC(C)(C)[C@@H]3C(=O)O)c2ccccc2)C(=O)C1=O
MIC: 12.5 µg/mL

CC(C)Oc1c(NC(=O)c2ccc(NC(=O)[C@H](CC(N)=O)NC(=O)c3ccc(NC(=O)c4ccc(NC(N)=O)cc4)cc3)cc2)ccc(C(=O)Nc2ccc(C(=O)O)cc2)c1O
MIC (PA14): > 64 µg/mL

CCCCCCC/C=C/C(=O)N1C(=O)/C(=C(/C)O)C(=O)C1CCCCN (stereo not shown)
MIC (PA01): > 200 µg/mL

COc1c(C)c(OC(C)=O)c(C)c(OC(C)=O)c1C(=O)/C=C/c1ccccc1
MIC (broth dilution; ATCC27853): 5000 µg/mL

CO[C@H]1/C=C/O[C@@]2(C)Oc3c(C)c(O)c4c(O)c(c(/C=N/N5CCN(C)CC5)c(O)c4c3C2=O)NC(=O)/C(C)=C\C=C\[C@H](C)[C@H](O)[C@@H](C)[C@@H](O)[C@@H](C)[C@H](OC(C)=O)[C@@H]1C
MIC (ATCC27853): 16 µg/mL

CC(C)Oc1c(NC(=O)c2ccc(NC(=O)[C@H](CC(N)=O)NC(=O)c3ccc(NC(=O)c4ccc(C#N)cc4)cc3)cc2)ccc(C(=O)Nc2ccc(C(=O)O)cc2)c1O
MIC (PA14): 2 µg/mL

CCCCCCC/C=C/C(=O)N1CC(=O)/C(=C(\C)O)C1=O
MIC (PA01): 200 µg/mL

CCCCCCC#Cc1cncc(-c2nnc(SCc3ccc(Cl)c(F)c3)n2C)c1
MIC: ≥ 20 µg/mL

CC(C)(C)OCC1NC(=O)C(C(=O)NC(C(=O)NC2C(=O)N3C2SC(C)(C)C3C(=O)O)c2ccccc2)=C1O (stereo not shown)
MIC: 12.5 µg/mL

CCCCCCC#Cc1cncc(-c2nnc(SCc3ccc(C#N)cc3)n2C)c1
MIC: ≥ 20 µg/mL

O=C(Cc1cc(O)c(O)c(O)c1)NCCCCCCCC[P+](c1ccccc1)(c1ccccc1)c1ccccc1.[Br-]
MIC (broth dilution; ATCC27853; 18 h): > 32 µg/mL

Clc1ccc(NCc2ccc(Oc3ccccn3)cc2)cc1
MIC: > 25 µg/mL

O=C1NN=C(N=Cc2ccc(O)c(O)c2)C1=NNn1c(-c2ccccc2)nc2ccccc2c1=O
MIC (broth dilution; 24 h): 53.5 µM

CC1(C)S[C@@H]2[C@H](NC(=O)[C@H](N)c3ccccc3)C(=O)N2[C@H]1C(=O)O
MIC: > 200 µg/mL

O=c1cc(-c2ccccc2)oc2cc(O)cc(O)c12
MIC (broth dilution; PAO1): 128 µg/mL

COC1CN(Cc2ccc3cc4c(c(O)c3c2)C(=O)C2=C(O)[C@]3(O)C(=O)C(C(N)=O)=C(O)[C@@H](N(C)C)[C@@H]3C[C@@H]2C4)C1
MIC (broth dilution; ATCC27853): 32 µg/mL

C[C@H]1[C@H](NC(=O)/C(=N\OC(C)(C)C(=O)O)c2csc(N)n2)C(=O)N1S(=O)(=O)O
MIC (agar dilution; ATCC27): 4 µg/mL

COc1cc(C(=O)Nc2ccc(C(=O)N[C@@H](CC(N)=O)C(=O)Nc3ccc(C(=O)Nc4ccc(C(=O)Nc5ccc(C(=O)O)cc5)c(O)c4OC(C)C)cc3)cc2)ccc1C#N
MIC (PA14): > 64 µg/mL

CN(C)c1c2c(c(O)c3cc(F)ccc13)C(=O)C1=C(O)[C@]3(O)C(=O)C(C(N)=O)=C(O)[C@@H](N(C)C)[C@@H]3C[C@@H]1C2
MIC (broth dilution; ATCC27853): > 32 µg/mL

CCCCCCC/C=C/C(=O)N1C(=O)/C(=C(\O)c2ccc(O)cc2)C(=O)C1CC(C)C (stereo not shown)
MIC (PA01): > 200 µg/mL

Cc1ccc(C)n1-c1ccc(-c2nnc(-c3ccc(N(C)C)cc3)[nH]2)cc1
MIC (broth dilution; ATCC10145; 18 h): 250 µg/mL
